Calls of active or inactive are those of the source. The calls are words filed in the database; no cut-off is given here.
What was measured:
[1] = molecular target: T1, Secreted aspartic protease 5 (Candida albicans (strain SC5314 / ATCC MYA-2876) (Yeast)) (UniProt P43094); assay: Inhibition of SAP5-dependent growth in Candida albicans SAP2MS4B expressing SAP5ex4A at 7.3 uM incubated in YCB-BSA medium
T1 sequence (whole entry): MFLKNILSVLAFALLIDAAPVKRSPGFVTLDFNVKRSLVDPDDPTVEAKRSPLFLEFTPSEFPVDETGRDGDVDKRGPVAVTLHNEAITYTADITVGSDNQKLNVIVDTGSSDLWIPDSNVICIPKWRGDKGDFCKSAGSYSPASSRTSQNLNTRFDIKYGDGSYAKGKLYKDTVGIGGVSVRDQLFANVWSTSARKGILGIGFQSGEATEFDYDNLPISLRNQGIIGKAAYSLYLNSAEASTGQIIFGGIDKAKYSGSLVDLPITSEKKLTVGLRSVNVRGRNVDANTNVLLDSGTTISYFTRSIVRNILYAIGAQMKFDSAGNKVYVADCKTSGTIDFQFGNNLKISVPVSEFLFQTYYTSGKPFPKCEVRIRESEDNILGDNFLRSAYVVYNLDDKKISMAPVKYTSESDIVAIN
Procedure, shortened: (§1)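 Overnight SD-medium (30°C) preculture diluted 1:100 into YCB-BSA (4 g/liter BSA as sole nitrogen source) adjusted to pH 5.0, with 25 μg/ml doxycycline inducing Tet-promoter SAP expression; incubated 37°C. Pepstatin A 7.3 μM or HIV protease inhibitors 100 μM (0.125% DMSO final); DMSO-only control. OD600 monitored over time.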

[2] = molecular target: Secreted aspartic protease 6 (Candida albicans) (UniProt P43095); assay: Inhibition of SAP6-dependent growth in Candida albicans SAP2MS4B expressing SAP6ex4A at 7.3 uM incubated in YCB-BSA medium; procedure, shortened: as §1
[3] = molecular target: T2, Secreted aspartic protease 9 (Candida albicans) (UniProt O42779); assay: Inhibition of SAP9-dependent growth in Candida albicans SAP2MS4B expressing SAP9deltaC493 at 7.3 uM incubated in YCB-BSA medium; procedure, shortened: as §1
T2 sequence (whole entry): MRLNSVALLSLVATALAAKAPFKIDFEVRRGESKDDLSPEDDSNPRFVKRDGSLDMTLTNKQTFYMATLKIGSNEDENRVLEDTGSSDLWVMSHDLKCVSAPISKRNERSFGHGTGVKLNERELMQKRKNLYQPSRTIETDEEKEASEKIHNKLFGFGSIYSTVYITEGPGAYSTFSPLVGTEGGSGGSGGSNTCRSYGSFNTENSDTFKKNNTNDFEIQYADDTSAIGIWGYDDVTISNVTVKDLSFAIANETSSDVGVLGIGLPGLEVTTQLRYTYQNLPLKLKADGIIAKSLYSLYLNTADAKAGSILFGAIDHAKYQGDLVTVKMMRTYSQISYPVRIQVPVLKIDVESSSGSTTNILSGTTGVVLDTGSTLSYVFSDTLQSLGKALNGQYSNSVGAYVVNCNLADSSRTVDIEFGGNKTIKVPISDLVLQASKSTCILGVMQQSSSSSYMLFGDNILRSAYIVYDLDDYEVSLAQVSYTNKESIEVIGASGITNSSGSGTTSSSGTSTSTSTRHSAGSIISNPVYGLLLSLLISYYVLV

[4] = molecular target: Secreted aspartic protease 1 (Candida albicans) (UniProt P0CY26); assay: Inhibition of SAP1-dependent growth in Candida albicans SAP2MS4B expressing SAP1ex4A at 7.3 uM incubated in YCB-BSA medium
Procedure, shortened: (§2)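 Overnight SD-medium (30°C) preculture diluted 1:100 into YCB-BSA (yeast carbon base plus 4 g/liter BSA as sole nitrogen source) adjusted to pH 4.0, with 50 μg/ml doxycycline to induce Tet-promoter SAP expression; incubated 30°C. Pepstatin A 7.3 μM or HIV protease inhibitors 100 μM (0.125% DMSO final); DMSO-only control. Growth followed as OD600 over time.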

[5] = molecular target: Candidapepsin-4 (Candida albicans (strain WO-1) (Yeast)) (UniProt P43093); assay: Inhibition of SAP4-dependent growth in Candida albicans SAP2MS4B expressing SAP4ex4A at 7.3 uM incubated in YCB-BSA medium; procedure, shortened: as §1
[6] = molecular target: Secreted aspartic protease 3 (Candida albicans) (UniProt P0CY28); assay: Inhibition of SAP3-dependent growth in Candida albicans SAP2MS4B expressing SAP3ex4A at 7.3 uM incubated in YCB-BSA medium; procedure, shortened: as §2
[7] = molecular target: Secreted aspartic protease 8 (Candida albicans) (UniProt O42778); assay: Inhibition of SAP8-dependent growth in Candida albicans SAP2MS4B expressing SAP8ex4A at 7.3 uM incubated in YCB-BSA medium; procedure, shortened: as §2
[8] = molecular target: T1, Secreted aspartic protease 5 (Candida albicans (strain SC5314 / ATCC MYA-2876) (Yeast)); assay: Inhibition of SAP5-dependent growth in Candida albicans SAP2MS4B expressing SAP5ex4A at 100 uM incubated in YCB-BSA medium; procedure, shortened: as §1
[9] = molecular target: Secreted aspartic protease 1 (Candida albicans) (UniProt P0CY26); assay: Inhibition of SAP1-dependent growth in Candida albicans SAP2MS4B expressing SAP1ex4A at 100 uM incubated in YCB-BSA medium; procedure, shortened: as §2
[10] = molecular target: Secreted aspartic protease 8 (Candida albicans) (UniProt O42778); assay: Inhibition of SAP8-dependent growth in Candida albicans SAP2MS4B expressing SAP8ex4A at 100 uM incubated in YCB-BSA medium; procedure, shortened: as §2
[11] = molecular target: Secreted aspartic protease 3 (Candida albicans) (UniProt P0CY28); assay: Inhibition of SAP3-dependent growth in Candida albicans SAP2MS4B expressing SAP3ex4A at 100 uM incubated in YCB-BSA medium; procedure, shortened: as §2
[12] = molecular target: Secreted aspartic protease 2 (Candida albicans) (UniProt P0CS83); assay: Inhibition of SAP2-dependent growth in Candida albicans SAP2MS4B expressing SAP2ex4A at 100 uM incubated in YCB-BSA medium; procedure, shortened: as §2
[13] = molecular target: Candidapepsin-4 (Candida albicans (strain WO-1) (Yeast)) (UniProt P43093); assay: Inhibition of SAP4-dependent growth in Candida albicans SAP2MS4B expressing SAP4ex4A at 100 uM incubated in YCB-BSA medium; procedure, shortened: as §1
[14] = molecular target: T2, Secreted aspartic protease 9 (Candida albicans); assay: Inhibition of SAP9-dependent growth in Candida albicans SAP2MS4B expressing SAP9deltaC493 at 100 uM incubated in YCB-BSA medium; procedure, shortened: as §1
[15] = molecular target: Secreted aspartic protease 6 (Candida albicans) (UniProt P43095); assay: Inhibition of SAP6-dependent growth in Candida albicans SAP2MS4B expressing SAP6ex4A at 100 uM incubated in YCB-BSA medium; procedure, shortened: as §1

Sequence of Secreted aspartic protease 1 (Candida albicans) (P0CY26 whole entry): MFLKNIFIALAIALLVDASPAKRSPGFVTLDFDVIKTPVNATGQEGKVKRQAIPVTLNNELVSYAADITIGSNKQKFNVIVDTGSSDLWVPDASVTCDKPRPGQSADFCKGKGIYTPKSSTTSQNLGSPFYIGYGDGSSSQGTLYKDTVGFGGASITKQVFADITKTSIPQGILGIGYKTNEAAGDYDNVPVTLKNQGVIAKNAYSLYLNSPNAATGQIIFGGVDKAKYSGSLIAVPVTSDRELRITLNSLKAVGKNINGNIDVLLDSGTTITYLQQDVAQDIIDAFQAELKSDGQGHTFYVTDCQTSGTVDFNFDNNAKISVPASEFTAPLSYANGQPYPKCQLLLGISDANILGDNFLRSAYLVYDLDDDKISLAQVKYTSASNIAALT
Sequence of Candidapepsin-4 (Candida albicans (strain WO-1) (Yeast)) (P43093 whole entry): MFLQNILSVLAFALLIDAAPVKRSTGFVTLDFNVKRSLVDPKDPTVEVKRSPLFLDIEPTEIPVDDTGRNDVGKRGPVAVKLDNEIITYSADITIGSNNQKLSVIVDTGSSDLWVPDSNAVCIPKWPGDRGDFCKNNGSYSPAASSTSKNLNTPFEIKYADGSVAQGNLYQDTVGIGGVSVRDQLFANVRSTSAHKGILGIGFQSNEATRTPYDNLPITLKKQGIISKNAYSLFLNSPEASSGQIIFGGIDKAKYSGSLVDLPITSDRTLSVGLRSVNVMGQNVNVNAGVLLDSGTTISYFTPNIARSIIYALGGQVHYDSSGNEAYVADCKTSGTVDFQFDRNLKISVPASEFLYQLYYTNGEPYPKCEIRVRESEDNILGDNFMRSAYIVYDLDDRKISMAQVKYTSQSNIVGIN
Sequence of Secreted aspartic protease 8 (Candida albicans) (O42778 whole entry): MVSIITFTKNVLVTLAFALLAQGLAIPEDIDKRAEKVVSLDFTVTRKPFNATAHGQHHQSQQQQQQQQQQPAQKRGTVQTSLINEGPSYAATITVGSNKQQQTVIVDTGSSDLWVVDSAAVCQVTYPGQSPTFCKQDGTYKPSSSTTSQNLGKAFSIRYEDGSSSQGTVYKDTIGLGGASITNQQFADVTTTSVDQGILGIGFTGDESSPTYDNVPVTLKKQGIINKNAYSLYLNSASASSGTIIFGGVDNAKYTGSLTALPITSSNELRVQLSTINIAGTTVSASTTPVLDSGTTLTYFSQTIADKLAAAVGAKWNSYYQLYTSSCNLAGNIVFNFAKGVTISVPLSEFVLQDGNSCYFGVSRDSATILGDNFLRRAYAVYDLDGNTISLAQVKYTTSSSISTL
Sequence of Secreted aspartic protease 6 (Candida albicans) (P43095 whole entry): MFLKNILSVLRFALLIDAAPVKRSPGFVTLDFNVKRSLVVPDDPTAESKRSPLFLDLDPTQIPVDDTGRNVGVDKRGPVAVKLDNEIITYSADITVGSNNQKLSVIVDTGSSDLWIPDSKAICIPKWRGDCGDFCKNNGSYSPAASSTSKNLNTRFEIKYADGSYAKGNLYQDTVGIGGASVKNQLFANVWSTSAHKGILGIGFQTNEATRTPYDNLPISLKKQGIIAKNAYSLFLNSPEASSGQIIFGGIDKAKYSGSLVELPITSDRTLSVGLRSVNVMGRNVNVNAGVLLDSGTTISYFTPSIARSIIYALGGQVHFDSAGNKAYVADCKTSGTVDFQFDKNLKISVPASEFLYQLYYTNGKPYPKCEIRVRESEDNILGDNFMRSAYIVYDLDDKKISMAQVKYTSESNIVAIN
Sequence of Secreted aspartic protease 3 (Candida albicans) (P0CY28 whole entry): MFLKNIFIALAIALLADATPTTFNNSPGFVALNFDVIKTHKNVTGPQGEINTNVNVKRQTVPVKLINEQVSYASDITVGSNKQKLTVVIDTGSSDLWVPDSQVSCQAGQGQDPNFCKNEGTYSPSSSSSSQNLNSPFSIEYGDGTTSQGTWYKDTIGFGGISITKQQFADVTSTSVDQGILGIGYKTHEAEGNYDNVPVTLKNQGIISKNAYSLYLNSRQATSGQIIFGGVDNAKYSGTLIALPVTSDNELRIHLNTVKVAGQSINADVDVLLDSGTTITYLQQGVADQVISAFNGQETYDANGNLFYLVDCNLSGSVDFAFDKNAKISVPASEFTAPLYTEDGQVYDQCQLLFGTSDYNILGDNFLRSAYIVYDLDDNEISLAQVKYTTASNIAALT
Sequence of Secreted aspartic protease 2 (Candida albicans) (P0CS83 57-398 limits assumed): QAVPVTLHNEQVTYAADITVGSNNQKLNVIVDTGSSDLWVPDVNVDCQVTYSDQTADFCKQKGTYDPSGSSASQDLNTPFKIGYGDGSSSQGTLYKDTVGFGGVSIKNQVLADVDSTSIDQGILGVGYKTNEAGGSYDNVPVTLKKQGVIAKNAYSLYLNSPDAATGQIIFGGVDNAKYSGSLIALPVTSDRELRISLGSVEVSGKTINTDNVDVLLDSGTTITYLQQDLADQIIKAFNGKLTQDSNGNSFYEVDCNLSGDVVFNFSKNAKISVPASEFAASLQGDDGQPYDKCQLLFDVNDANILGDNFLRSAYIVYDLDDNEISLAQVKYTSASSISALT

Activity [8] | Activity [9] | Activity [10] | Activity [11] | Activity [12] | Activity [13] | Activity [14] | Activity [15] | Structure (SMILES) | Activity [1] | Activity [2] | Activity [3] | Activity [4] | Activity [5] | Activity [6] | Activity [7]
– | – | – | – | – | – | – | – | CC(C)CC(=O)N[C@H](C(=O)N[C@H](C(=O)N[C@@H](CC(C)C)[C@@H](O)CC(=O)N[C@@H](C)C(=O)N[C@@H](CC(C)C)[C@@H](O)CC(=O)O)C(C)C)C(C)C | Active | Active | Active | Active | Active | Active | Active
inactive | Active | inactive | Active | Active | inactive | inactive | inactive | CC(C)c1nc(CN(C)C(=O)N[C@H](C(=O)N[C@@H](Cc2ccccc2)C[C@H](O)[C@H](Cc2ccccc2)NC(=O)OCc2cncs2)C(C)C)cs1 | – | – | – | – | – | – | –
inactive | Active | inactive | – | – | inactive | inactive | inactive | CC(C)(C)NC(=O)[C@@H]1C[C@@H]2CCCC[C@@H]2CN1C[C@@H](O)[C@H](Cc1ccccc1)NC(=O)[C@H](CC(N)=O)NC(=O)c1ccc2ccccc2n1 | – | – | – | – | – | – | –
